A short description of data set [1]: n-Octanol-aqueous buffer distribution coefficient, log D of the compound at pH 7.4 by LC-MS method. It counts as physicochemical.
The nature of data set [2]: Effective permeability of the compound by PAMPA. In kind it is ADME. Particulars: read-out: Peff. The gist of the method:
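PAMPA run externally; effective permeability reported together with membrane retention and log apparent permeability coefficient.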
In general terms: The PAMPA barrier holds no transporters, so it reflects passive diffusion.

Data set [3] in a line: Effective permeability of the compound assessed as membrane retention by PAMPA relative to control. It counts as ADME.
Data set [4] in a line: Dissociation constant, pKa of the compound by capillary electrophoresis method. In kind it is physicochemical.
Data set [5] addresses T1, Polyunsaturated fatty acid 5-lipoxygenase (Rattus norvegicus, UniProt P12527).
T1 sequence (P12527 whole entry): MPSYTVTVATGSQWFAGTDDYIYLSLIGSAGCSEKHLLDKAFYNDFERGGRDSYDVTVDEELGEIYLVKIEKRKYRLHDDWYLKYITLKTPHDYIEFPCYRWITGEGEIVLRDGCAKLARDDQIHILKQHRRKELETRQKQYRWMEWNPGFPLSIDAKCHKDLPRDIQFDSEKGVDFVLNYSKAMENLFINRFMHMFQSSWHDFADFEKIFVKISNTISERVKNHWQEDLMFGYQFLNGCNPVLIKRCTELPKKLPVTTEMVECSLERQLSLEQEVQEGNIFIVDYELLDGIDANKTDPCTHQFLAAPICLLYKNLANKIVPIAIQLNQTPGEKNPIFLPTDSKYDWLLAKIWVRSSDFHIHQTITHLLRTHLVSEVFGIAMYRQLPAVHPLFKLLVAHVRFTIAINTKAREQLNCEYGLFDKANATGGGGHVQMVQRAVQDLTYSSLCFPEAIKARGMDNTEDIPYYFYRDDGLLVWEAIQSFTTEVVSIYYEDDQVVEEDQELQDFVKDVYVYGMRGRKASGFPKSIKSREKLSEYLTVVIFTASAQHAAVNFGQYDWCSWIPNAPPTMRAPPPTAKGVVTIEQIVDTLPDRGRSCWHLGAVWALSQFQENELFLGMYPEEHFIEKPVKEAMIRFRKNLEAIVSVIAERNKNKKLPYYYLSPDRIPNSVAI
Description: Inhibition of 5-LOX in RBL1 cells assessed as reduction in LTB4 production using A23187-induced arachidonic acid as substrate preincubated for 2 hrs followed by A23187 addition measured after 15 mins by LC-MS/MS analysis. It counts as cell-based. Put shortly: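 RBL-1 cells incubated 2 h with test compound at several concentrations, then A23187 (12 μM) added for 15 min to trigger arachidonic acid release; LTB4 in culture supernatant quantified by LC–MS/MS. Triplicate samples per concentration; IC50 with 95% confidence interval from sigmoidal curve fit.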

Data set [6] has as its target T2, Cyclooxygenase (Rattus norvegicus, UniProt P35355+Q63921).
T2 sequence (P35355 whole entry): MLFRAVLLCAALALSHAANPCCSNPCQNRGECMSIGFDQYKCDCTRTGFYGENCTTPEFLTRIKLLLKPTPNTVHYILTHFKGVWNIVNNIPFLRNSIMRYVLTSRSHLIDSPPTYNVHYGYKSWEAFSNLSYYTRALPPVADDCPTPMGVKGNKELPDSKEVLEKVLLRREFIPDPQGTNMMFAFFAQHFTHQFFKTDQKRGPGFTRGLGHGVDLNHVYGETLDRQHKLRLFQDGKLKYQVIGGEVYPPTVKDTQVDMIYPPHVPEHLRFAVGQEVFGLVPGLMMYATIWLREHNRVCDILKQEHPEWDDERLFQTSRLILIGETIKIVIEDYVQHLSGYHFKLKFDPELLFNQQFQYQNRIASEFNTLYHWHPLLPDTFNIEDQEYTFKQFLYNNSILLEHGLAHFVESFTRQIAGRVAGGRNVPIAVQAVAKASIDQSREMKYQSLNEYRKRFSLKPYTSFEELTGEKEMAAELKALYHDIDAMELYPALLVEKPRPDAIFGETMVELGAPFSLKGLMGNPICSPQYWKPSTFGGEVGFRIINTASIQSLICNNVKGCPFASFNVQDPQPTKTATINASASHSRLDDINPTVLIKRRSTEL
T2 sequence (Q63921 whole entry): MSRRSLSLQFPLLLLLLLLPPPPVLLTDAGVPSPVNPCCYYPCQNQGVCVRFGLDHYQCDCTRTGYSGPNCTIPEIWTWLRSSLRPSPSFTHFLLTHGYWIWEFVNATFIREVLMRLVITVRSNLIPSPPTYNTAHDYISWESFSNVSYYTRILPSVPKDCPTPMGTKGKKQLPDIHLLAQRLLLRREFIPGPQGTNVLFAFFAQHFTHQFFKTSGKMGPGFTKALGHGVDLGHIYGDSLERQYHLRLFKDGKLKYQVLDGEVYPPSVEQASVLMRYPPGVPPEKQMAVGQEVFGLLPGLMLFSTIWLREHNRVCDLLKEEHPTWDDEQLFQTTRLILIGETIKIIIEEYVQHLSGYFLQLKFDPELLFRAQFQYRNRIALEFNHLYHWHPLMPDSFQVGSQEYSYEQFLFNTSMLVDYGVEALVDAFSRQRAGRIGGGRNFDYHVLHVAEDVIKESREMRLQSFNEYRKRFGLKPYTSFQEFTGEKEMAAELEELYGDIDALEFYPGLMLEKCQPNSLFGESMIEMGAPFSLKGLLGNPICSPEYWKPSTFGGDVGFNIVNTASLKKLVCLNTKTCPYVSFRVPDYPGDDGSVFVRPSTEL
Description: Inhibition of COX in RBL1 cells assessed as reduction in PGE2/D2 production using A23187-induced arachidonic acid as substrate preincubated for 2 hrs followed by A23187 addition measured after 15 mins by LC-MS/MS analysis. It counts as cell-based.

The structures appear in SMILES notation.

What is called logD is lipophilicity at a set pH, counting ionised and neutral species. Read a high logD as higher lipophilicity. Broadly, the pKa is the negative logarithm of the acid dissociation constant. Read a high pKa as a group that holds its proton tightly. What is called IC50 is the concentration that gives 50% inhibition.

In data set [1], `[O-][S+]1CC(O)(CCc2ccccc2)C1` (centres undefined) displayed a logD of 1.22. In addition, the Papp in data set [2] is 6.23 ×10⁻⁶ cm/s. Moreover, the R% in data set [3] was determined as 10%. For the same compound, the pKa in data set [4] was above 12.
Regarding `CC(C)Cc1ccc(C(C)C(=O)O)cc1` (centres undefined) [IBUPROFEN], the IC50 in data set [5] was above 100 µM.
In the case of `CC(C)Cc1ccc(C(C)C2(O)CS(=O)(=O)C2)cc1` (centres undefined), the half-inhibitory concentration (IC50) in data set [6] turned out to be 14.6 µM; in data set [5], 20.2 µM.
In turn, `OC1(CCc2ccccc2)CSC1` gave a logD in data set [1] of 2.99. Besides, in data set [2], the Papp came out at 13.2 ×10⁻⁶ cm/s. In addition, in data set [3], the R% is recorded as 11.4%. In data set [4], this compound registered a pKa above 12.
Compound `O=S1(=O)CC(O)(CCc2ccccc2)C1` came in with a logD in data set [1] of 1.24. The Papp in data set [2] is 12.2 ×10⁻⁶ cm/s. Besides, the R% in data set [3] is reported as 10.7%. Further, the pKa in data set [4] was determined as 9.31.
The compound `OC1(CCc2ccccc2)COC1` showed a logD in data set [1] of 2.07. Further, the Papp in data set [2] was 8.27 ×10⁻⁶ cm/s. Moreover, in data set [3], the R% is -11.9%. Also, the pKa in data set [4] is above 12.
In the case of `CC(C)Cc1ccc(C(C)c2nnn[nH]2)cc1` (centres undefined), the IC50 was 31.8 µM in data set [6] and above 100 µM in data set [5].
As for `CC(C)Cc1ccc(C(C)C2(O)C[S+]([O-])C2)cc1` (centres undefined), the concentration for half-maximal inhibition (IC50) in data set [6] was 17.4 µM; in data set [5], 11.7 µM.
Consider `CC(C)Cc1ccc(C(C)C2(O)CSC2)cc1` (centres undefined), for which the IC50 is above 100 µM in data set [6] and 7.6 µM in data set [5].
In the case of `CC(C)Cc1ccc(C2CC(O)=CC2=O)cc1` (centres undefined), the figures for the IC50 in data set [6] and in data set [5] were 28.1 µM and above 100 µM, respectively.
With `CC(C)Cc1ccc(C(C)C2(O)COC2)cc1` (centres undefined), the results for the IC50 in data set [6] and in data set [5] were 34.1 µM and 8.4 µM, respectively.
